In brackets after ≈: the same amount, converted by molar mass. Activity calls are given as the source filed them. The rule behind the calls is not given here.
How the values were obtained:
[1] = test system: Candida albicans; test: Antifungal activity against Candida albicans by broth dilution technique; assay type: functional
Method in brief: (§1)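 Broth dilution technique; each MIC (µg/mL) is the mean of three determinations run in triplicate against the bacterial and fungal strains.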

[2] = test system: Aspergillus flavus; test: Antifungal activity against Aspergillus flavus by broth dilution technique; assay type: functional; method in brief: as §1
[3] = test system: Aspergillus niger; test: Antifungal activity against Aspergillus niger by broth dilution technique; assay type: functional; method in brief: as §1
[4] = test system: Cryptococcus neoformans; test: Antifungal activity against Cryptococcus neoformans by broth dilution technique; assay type: functional; method in brief: as §1
[5] = test system: Pseudomonas aeruginosa; test: Antibacterial activity against Pseudomonas aeruginosa by broth dilution technique; assay type: functional; method in brief: as §1
[6] = test system: Escherichia coli; test: Antibacterial activity against Escherichia coli by broth dilution technique; assay type: functional; method in brief: as §1
[7] = test system: Streptococcus pyogenes; test: Antibacterial activity against Streptococcus pyogenes by broth dilution technique; assay type: functional; method in brief: as §1
[8] = test system: Staphylococcus aureus; test: Antibacterial activity against Staphylococcus aureus by broth dilution technique; assay type: functional; method in brief: as §1
[9] = test system: Radical scavenging activity; test: Antioxidant activity assessed as DPPH radical scavenging activity at 50 ug/ml relative to butylated hydroxytoluene; assay type: functional
Method in brief: (§2)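 DPPH radical scavenging assay with BHT as standard antioxidant. Samples were tested at five concentrations (10, 20, 30, 40 and 50 µg/mL) in triplicate, alongside a control at 0 µg/mL. Read-out is % radical scavenging, reported as mean ± SD.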

[10] = test system: Radical scavenging activity; test: Antioxidant activity assessed as DPPH radical scavenging activity at 40 ug/ml relative to butylated hydroxytoluene; assay type: functional; method in brief: as §2
[11] = test system: Radical scavenging activity; test: Antioxidant activity assessed as DPPH radical scavenging activity at 30 ug/ml relative to butylated hydroxytoluene; assay type: functional; method in brief: as §2
[12] = test system: Radical scavenging activity; test: Antioxidant activity assessed as DPPH radical scavenging activity at 20 ug/ml relative to butylated hydroxytoluene; assay type: functional; method in brief: as §2
[13] = test system: Radical scavenging activity; test: Antioxidant activity assessed as DPPH radical scavenging activity at 10 ug/ml relative to butylated hydroxytoluene; assay type: functional; method in brief: as §2
[14] = test system: Candida albicans; test: Antifungal activity against Candida albicans at 200 ug/ml by broth dilution technique; assay type: functional, organism-based
[15] = test system: Aspergillus flavus; test: Antifungal activity against Aspergillus flavus at 200 ug/ml by broth dilution technique; assay type: functional, organism-based
[16] = test system: Escherichia coli; test: Antibacterial activity against Escherichia coli at 200 ug/ml by broth dilution technique; assay type: functional, organism-based
[17] = test system: Streptococcus pyogenes; test: Antibacterial activity against Streptococcus pyogenes at 200 ug/ml by broth dilution technique; assay type: functional, organism-based

Structure (SMILES) | MIC [1] | MIC [2] | MIC [3] | MIC [4] | MIC [5] | MIC [6] | MIC [7] | MIC [8] | Activity [9] [%] | Activity [10] [%] | Activity [11] [%] | Activity [12] [%] | Activity [13] [%] | Activity [14] | Activity [15] | Activity [16] | Activity [17]
COc1ccccc1N/N=C(/C)c1c(O)ccc2c(C)cc(=O)oc12 | 30 µg/mL (≈ 88.7 µM) | 40 µg/mL (≈ 118 µM) | 50 µg/mL (≈ 148 µM) | 40 µg/mL (≈ 118 µM) | inactive | 50 µg/mL (≈ 148 µM) | 60 µg/mL (≈ 177 µM) | 30 µg/mL (≈ 88.7 µM) |  |  |  |  |  |  |  |  | 
C[C@@H]1[C@H](O)[C@@H](C)/C=C/C=C/C=C/C=C/C=C/C=C/C=C/[C@H](O[C@@H]2O[C@H](C)[C@@H](O)[C@H](N)[C@@H]2O)C[C@@H]2O[C@](O)(C[C@@H](O)C[C@@H](O)[C@H](O)CC[C@@H](O)C[C@@H](O)CC(=O)O[C@H]1C)C[C@H](O)[C@H]2C(=O)O [AMPHOTERICIN B] | 25 µg/mL (≈ 27.1 µM) | 50 µg/mL (≈ 54.1 µM) | 50 µg/mL (≈ 54.1 µM) | 25 µg/mL (≈ 27.1 µM) |  |  |  |  |  |  |  |  |  |  |  |  | 
C/C(=N/Nc1ccccc1C)c1c(O)ccc2c(C)cc(=O)oc12 |  |  | 75 µg/mL (≈ 233 µM) | 40 µg/mL (≈ 124 µM) | 100 µg/mL (≈ 310 µM) | 75 µg/mL (≈ 233 µM) | 50 µg/mL (≈ 155 µM) | 40 µg/mL (≈ 124 µM) |  |  |  |  |  | inactive | inactive |  | 
C/C(=N/Nc1ccc(Cl)cc1)c1c(O)ccc2c(C)cc(=O)oc12 | 30 µg/mL (≈ 87.5 µM) | 50 µg/mL (≈ 146 µM) | 60 µg/mL (≈ 175 µM) | 25 µg/mL (≈ 72.9 µM) | 25 µg/mL (≈ 72.9 µM) | 50 µg/mL (≈ 146 µM) | 50 µg/mL (≈ 146 µM) | 20 µg/mL (≈ 58.3 µM) |  |  |  |  |  |  |  |  | 
C/C(=N/Nc1ccccc1)c1c(O)ccc2c(C)cc(=O)oc12 | 50 µg/mL (≈ 162 µM) | 75 µg/mL (≈ 243 µM) | 75 µg/mL (≈ 243 µM) | 50 µg/mL (≈ 162 µM) | 25 µg/mL (≈ 81.1 µM) | inactive | inactive | 40 µg/mL (≈ 130 µM) |  |  |  |  |  |  |  | inactive | inactive
C/C(=N/Nc1ccc([N+](=O)[O-])cc1[N+](=O)[O-])c1c(O)ccc2c(C)cc(=O)oc12 | inactive | inactive | inactive | inactive | inactive | inactive | 75 µg/mL (≈ 188 µM) | 50 µg/mL (≈ 126 µM) |  |  |  |  |  |  |  |  | 
O=C(O)c1cn(C2CC2)c2cc(N3CCNCC3)c(F)cc2c1=O [CIPROFLOXACIN] |  |  |  |  |  | 25 µg/mL (≈ 75.4 µM) | 50 µg/mL (≈ 151 µM) |  |  |  |  |  |  |  |  |  | 

The next lines start with results.

MIC [1] | MIC [2] | MIC [3] | MIC [4] | MIC [5] | MIC [6] | MIC [7] | MIC [8] | Structure (SMILES) | Activity [9] [%] | Activity [10] [%] | Activity [11] [%] | Activity [12] [%] | Activity [13] [%] | Activity [14] | Activity [15] | Activity [16] | Activity [17]
 |  | 100 µg/mL (≈ 289 µM) | 50 µg/mL (≈ 144 µM) | 50 µg/mL (≈ 144 µM) | 30 µg/mL (≈ 86.6 µM) | inactive | inactive | Cc1cc(=O)oc2c(-c3nn(-c4ccccc4)cc3C=O)c(O)ccc12 | 57.8 | 50.1 | 46.4 | 42.1 | 39.4 | inactive | inactive |  | 
25 µg/mL (≈ 65.7 µM) | 60 µg/mL (≈ 158 µM) | 40 µg/mL (≈ 105 µM) | 15 µg/mL (≈ 39.4 µM) | 15 µg/mL (≈ 39.4 µM) | 30 µg/mL (≈ 78.8 µM) | 35 µg/mL (≈ 91.9 µM) | 15 µg/mL (≈ 39.4 µM) | Cc1cc(=O)oc2c(-c3nn(-c4ccc(Cl)cc4)cc3C=O)c(O)ccc12 | 69.3 | 63.9 | 58.1 | 53.3 | 48.9 |  |  |  | 
inactive | inactive | inactive | inactive | 20 µg/mL (≈ 45.8 µM) | 40 µg/mL (≈ 91.7 µM) | 75 µg/mL (≈ 172 µM) | 40 µg/mL (≈ 91.7 µM) | Cc1cc(=O)oc2c(-c3nn(-c4ccc([N+](=O)[O-])cc4[N+](=O)[O-])cc3C=O)c(O)ccc12 | 56 | 51.1 | 47.1 | 41.9 | 34.7 |  |  |  | 
50 µg/mL (≈ 133 µM) | 25 µg/mL (≈ 66.4 µM) | 50 µg/mL (≈ 133 µM) | 25 µg/mL (≈ 66.4 µM) | 25 µg/mL (≈ 66.4 µM) | 75 µg/mL (≈ 199 µM) | 50 µg/mL (≈ 133 µM) | 30 µg/mL (≈ 79.7 µM) | COc1ccccc1-n1cc(C=O)c(-c2c(O)ccc3c(C)cc(=O)oc23)n1 | 17.4 | 15.6 | 13.3 | 12 | 11.1 |  |  |  | 
 |  | 60 µg/mL (≈ 166 µM) | 30 µg/mL (≈ 83.2 µM) | 50 µg/mL (≈ 139 µM) | 40 µg/mL (≈ 111 µM) | 50 µg/mL (≈ 139 µM) | 30 µg/mL (≈ 83.2 µM) | Cc1ccccc1-n1cc(C=O)c(-c2c(O)ccc3c(C)cc(=O)oc23)n1 | 17.1 | 15.1 | 14.1 | 13.8 | 12.8 | inactive | inactive |  | 

From ChEMBL document CHEMBL2439956, “Synthesis and biological evaluation of novel formyl-pyrazoles bearing coumarin moiety as potent antimicrobial and antioxidant agents” (2013)
